Screening data from PubChem BioAssay.
aDG glyco up – alpha-DG glycosylation activation. activation, % at 10 µM. actives 0.22% (n = 360,000). Pro5-aDG cells, alpha-DG glycosylation AlphaScreen (IIH6); 0% Pro5, 100% B10-LARGE cell signal;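 active = activation of at least 8% versus controls, or a plate z-score of at least 8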;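 note: Pro5 are CHO cells carrying HIG-tagged alpha-DG that lacks glycosylation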
ADAM10 inh – inhibits human ADAM10; O14672; recombinant ADAM10, EDANS/DABCYL FRET peptide cleavage, 3 h; inhibition, % at 7 µM; actives 0.62% (n = 370,000); AID 720582;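 active = inhibition above a per-campaign cutoff equal to the mean of compounds falling between control-based bounds plus 3 SD, cut at about 20% in these data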
ADAM17 inh – ADAM17 inhibition, QFRET primary screen; AID 720648; actives 0.83% (n = 370,000); inhibition, % at 6.95 µM; P78536; recombinant ADAM17, EDANS/DABCYL FRET peptide cleavage;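 active = inhibition above the mean of compounds lying between control limits plus 3 SD, set per campaign, cut at about 8.5% in these data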
Target sequence (P78536 215-824 limits assumed): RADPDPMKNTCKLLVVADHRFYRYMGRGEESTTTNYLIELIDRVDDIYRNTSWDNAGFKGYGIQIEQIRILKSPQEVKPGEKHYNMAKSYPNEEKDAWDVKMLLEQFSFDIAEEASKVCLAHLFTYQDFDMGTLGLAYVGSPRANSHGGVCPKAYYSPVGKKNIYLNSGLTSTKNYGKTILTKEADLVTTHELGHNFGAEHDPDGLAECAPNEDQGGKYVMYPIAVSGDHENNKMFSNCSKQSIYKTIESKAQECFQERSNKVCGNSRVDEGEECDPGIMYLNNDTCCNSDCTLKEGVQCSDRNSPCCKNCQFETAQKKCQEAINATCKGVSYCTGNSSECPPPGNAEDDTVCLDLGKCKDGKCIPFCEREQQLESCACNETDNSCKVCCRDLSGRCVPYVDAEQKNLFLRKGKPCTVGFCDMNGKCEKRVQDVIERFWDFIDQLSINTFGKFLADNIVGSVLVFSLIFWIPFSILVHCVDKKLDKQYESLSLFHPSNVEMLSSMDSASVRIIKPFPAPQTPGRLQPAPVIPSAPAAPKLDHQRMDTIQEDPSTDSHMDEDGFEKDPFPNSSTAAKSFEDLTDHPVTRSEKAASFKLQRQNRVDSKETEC
Lipid droplet – modulators of hepatic lipid droplet formation; inhibition, % at 6.5 µM; AID 1656; AML12 mouse hepatocytes, oleate lipid droplets, BODIPY imaging; actives 0.4% (n = 240,000);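 active = lipid droplet intensity inhibited by at least 50%, with more than 500 cells counted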
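Material: mouse AML12 hepatocyte cell line, fixed after treatment; Timing: compound with oleate, overnight; Technique: high-content imaging of BODIPY-stained droplets and DAPI nuclei; Probe or stimulus: oleate, 100 µM final; Dosing: compound at 6.5 µM only.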
V-ATPase pH – yeast V-ATPase proton transport regulation by pHLuorin; actives 0.37% (n = 350,000); S. cerevisiae, pHLuorin cytosolic pH fluorescence; response, % at 10 µM; AID 504577; in the data active = response mostly above about 7.3%, no sharp cut-off; inactive = mostly below about 5.4%; note: actives read high
MPTP inh – blocks calcium-induced mitochondrial swelling. isolated mouse mitochondria, Ca2+ swelling absorbance, 30 min. inhibition, % at 10 µM. actives 1.4% (n = 360,000);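 active = inhibition of 50% or more, scaled per plate between neutral and stimulator controls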
Hep lipid conf – confirmation of inhibitors of hepatic lipid droplet formation; AML12 mouse hepatocytes, BODIPY lipid droplet imaging; droplets induced with 100 µM oleic acid; actives 65% (n = 870); shares compounds with Lipid droplet; inhibition, % at 5.2 µM; AID 463183;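 active = inhibition of lipid droplet metric at least 50%, with more than 300 cells in each of four replicates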
AML12 tox img – counter-screen for cytotoxicity in AML12 mouse hepatocytes | AID 463200 | actives 3% (n = 870) | DAPI nuclear morphology cytotoxicity imaging; active compounds read high; cells fed 100 µM oleate overnight | shares compounds with Lipid droplet | z-score at 5 µM; in the data active = z-score above about 6.3;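 note: compound exposure lasted overnight at 37 °C before fixation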
AML12 tox conf – AML12 hepatocyte cytotoxicity, confirmed; shares compounds with Lipid droplet; AML12 mouse hepatocyte viability, ATP luminescence; cells loaded with 100 µM oleic acid; cytotoxicity, % at 50 µM; 530 tested, under 10 active; AID 463219;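 active = cytotoxicity above 50% in each of four replicates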;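 note: compound exposure lasted overnight at 37 °C before the ATP read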
Of the large screens only hits and unclear results are named; the others gave an inactive call (follow-up assays come after a bar, where shown). A selection: hits, their analogues and other compounds. The true share with any hit is near 3.1%.

CC(=O)c1ccc(Nc2nc(=O)c3cccnc3s2)cc1	Lipid droplet 77 | Hep lipid conf inactive | AML12 tox img inactive
CCCCCCCCn1c(N2CCN(c3cccc(Cl)c3)CC2)nc2c1c(=O)[nH]c(=O)n2C	Lipid droplet 83 | Hep lipid conf 98 | AML12 tox img inactive | AML12 tox conf inactive
O=C(CCNC(=O)C1CCN(S(=O)(=O)c2ccccc2)CC1)NCCc1cccc(F)c1	Lipid droplet 54 | Hep lipid conf inactive | AML12 tox img inactive
COc1ccc(NC(=O)C2C(c3ccccc3)C2(Cl)Cl)c(OC)c1 (stereo unspecified)	none
CCOc1ccc(C(=O)Nc2cc(NC(=O)c3ccc(OCC)c(Cl)c3)cc(C(=O)O)c2)cc1Cl	none
Cn1c(=O)c(C(=O)NNC(=O)c2ccccc2Cl)c(O)c2ccccc21	none (no result: V-ATPase pH)
Cc1c(Cl)cccc1N(CC(=O)NC(C)c1ccccc1)S(C)(=O)=O (stereo unspecified)	Lipid droplet 58 | Hep lipid conf inactive | AML12 tox img inactive
COC(=O)C1=C(C)NC(C)=C(C(=O)OCC2CCCO2)C1c1cccc(Cl)c1 (stereo unspecified)	none
COC(=O)[C@]12C[C@H](CC(=O)N3CCCC3)C(=O)N(CCc3ccc(OC)c(OC)c3)C1=C[C@H](C1CCCC1)O[C@@H]2C	none (no result: aDG glyco up, Lipid droplet, V-ATPase pH, MPTP inh)
COc1ccc(N(Cc2cc(=O)[nH]c3ccccc23)C(C)=O)cc1	Lipid droplet 75 | Hep lipid conf inactive | AML12 tox img inactive
Fc1ccc(CN2CCN(c3ncc(Cc4ccccc4)cn3)CC2)c(Cl)c1	none (no result: aDG glyco up, Lipid droplet, V-ATPase pH, MPTP inh)
COc1ccc(C(C(=O)NC(C)(C)C)N(Cc2ccc(C)cc2)C(=O)CCC(=O)Nc2cc(C)on2)cc1 (stereo unspecified)	Lipid droplet 70 | Hep lipid conf 106 | AML12 tox img inactive | AML12 tox conf inactive
Cc1nn(-c2ccc([N+](=O)[O-])cc2)c2c1C(c1cccc(Br)c1)N1C(=N2)C(=O)Nc2ccccc21 (stereo unspecified)	Lipid droplet 118 | Hep lipid conf 82 | AML12 tox img inactive | AML12 tox conf inactive
Cc1ccc(CNC(=O)CCCc2c[nH]c3ccccc23)cc1	Lipid droplet 71 | Hep lipid conf 74 | AML12 tox img inactive | AML12 tox conf inactive
Cc1ccc(CSc2nnc(-c3cccs3)o2)cc1C	none (no result: aDG glyco up, Lipid droplet, V-ATPase pH, MPTP inh)
N#C/C(=C\c1cc2ccccc2nc1N1CCCCC1)C(N)=O	none
O=C1CN(S(=O)(=O)c2cc(Br)ccc2Br)CCN1	none (no result: Lipid droplet)
CC(C)C[C@H]1C(=O)N2CCC[C@H]2[C@]2(O)O[C@](NC(=O)[C@@H]3C=C4c5cccc6[nH]c(Br)c(c56)CC4N(C)C3)(C(C)C)C(=O)N12 (stereo partly specified)	Lipid droplet 54 | Hep lipid conf inactive | AML12 tox img inactive | AML12 tox conf inactive
N=c1c(C(=O)NCCN2CCOCC2)cc2c(=O)n3ccccc3nc2n1CCCN1CCOCC1	Lipid droplet 52 | Hep lipid conf inactive | AML12 tox img inactive
COC(=O)[C@H](Cc1c[nH]c2ccccc12)NC(=O)CCCc1c[nH]c2ccccc12	Lipid droplet 60 | Hep lipid conf inactive | AML12 tox img inactive | AML12 tox conf inactive
O=C1CN(C(=O)c2ccc(Cl)c([N+](=O)[O-])c2)c2ccccc2N1	none
CCCCCCn1c(N2CCN(c3cccc(Cl)c3)CC2)nc2c1c(=O)[nH]c(=O)n2C	none (no result: Lipid droplet)
CCOc1ccccc1Nc1nnc(SCC(=O)Nc2nc(-c3ccc(OC)cc3)cs2)s1	Lipid droplet 91 | Hep lipid conf 104 | AML12 tox img inactive | AML12 tox conf inactive
Cc1n[nH]c(C)c1S(=O)(=O)NC(C)Cc1ccccn1 (stereo unspecified)	none (no result: aDG glyco up, Lipid droplet, V-ATPase pH, MPTP inh)
Cc1ccc(C(=O)Nc2ccccc2C(=O)NCc2cccnc2)cc1	Lipid droplet 51 | Hep lipid conf 96 | AML12 tox img inactive | AML12 tox conf inactive
c1ccc(OC2CCN(c3ncnc4sccc34)CC2)cc1	none (no result: aDG glyco up, Lipid droplet, V-ATPase pH, MPTP inh)
O=C(Nc1c(-c2ccc(C(F)(F)F)cc2)nc2ncccn12)c1ccccc1	none (no result: aDG glyco up, Lipid droplet, V-ATPase pH, MPTP inh)
